High-throughput results deposited in PubChem BioAssay by Broad Institute.
FN deposit inh – fibronectin deposition inhibition | inhibition, % at 12.6 µM | AID 743247 | 350,000 compounds, 0.086% hits | AH1F fibroblasts, Alexa488-fibronectin deposition fluorescence, overnight;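 active = mean inhibition across replicates of 30% or more, regardless of how many single replicates reach that level; inconclusive = mean under 30% yet at least half of replicates reach 30%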;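 note: positive control wells lacked labelled fibronectin entirely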
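Material: AH1F fibroblast monolayer depositing Alexa488-labelled fibronectin into matrix | Input: 10000 AH1F cells/well | Medium: DMEM plus 2% serum, read in PBS | Reagent: Alexa488-fibronectin, 24 nM final in well | Compound dosing: One dose per compound, pinned | Schedule: 1 h adhesion, overnight exposure | Measured by: Fluorescence at 485 nm excitation, 525 nm emission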
PglD DTNB – blocks C. jejuni PglD acetyltransferase activity. purified PglD enzyme, DTNB colorimetric CoA detection. inhibition, % at 12.5 µM. 360,000 compounds, 0.098% hits. AID 602405; in the data active = inhibition above about 16%, passing the limit was not always enough; inconclusive = no clear call, values can overlap the other calls
PfHsp90 yeast 2 – growth inhibition of yeast expressing Plasmodium Hsp90 | S. cerevisiae expressing PfHsp90, BacTiter-Glo ATP, 48 h; yeast lacking PDR1 and PDR3 efflux regulators | inhibition, % at 9.4 µM | 310,000 compounds, 0.32% hits;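 active = every replicate shows inhibition above about 80%, whatever the replicate mean, limit read from the data; inconclusive = mean inhibition reaches the set limit but some replicate falls short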;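 note: 0% = DMSO neutral controls and 100% = 20 µM radicicol positive controls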
SKKanGAS inh – inhibitors of SKKanGAS S. pyogenes growth in kanamycin (SK-promoter or general growth effect) | inhibition, % at 7.5 µM | BacTiter-Glo, 6 h | 300,000 compounds, 1.3% hits;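 active = mean replicate score, as percent of positive control median, at least 50; inconclusive = mean below 50 but one replicate at or above 50; inactive = mean and every replicate below 50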;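 note: strain carries kanamycin resistance gene driven by streptokinase promoter and grows in 40 µg/ml kanamycin; loss of luminescence reflects streptokinase promoter inhibition or plain growth inhibition; 0% = median of DMSO wells and 100% = positive control at its reference dose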
CSC inhib – cancer stem cell inhibition | cancer stem cell-like cells viability, luminescence | inhibition, % at 7.5 µM | 300,000 compounds, 1.1% hits; in the data active = inhibition above about 75%; inconclusive = no clear call, values can overlap the other calls; tested in HMLE shEcad cells
Rtt109 Vps75 – inhibitors of Candida albicans Rtt109/Vps75 histone acetyltransferase; Q5AAJ8; purified Rtt109/Vps75, ThioGlo CoA-SH fluorescence, 4 h; inhibition, % at 34.9 µM; 330,000 compounds, 0.16% hits; AID 540336;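 active = inhibition of at least 50% in every replicate; inconclusive = best replicate reaches 50% inhibition but some replicates fall short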
Target sequence (Q5AAJ8 whole entry, looked up): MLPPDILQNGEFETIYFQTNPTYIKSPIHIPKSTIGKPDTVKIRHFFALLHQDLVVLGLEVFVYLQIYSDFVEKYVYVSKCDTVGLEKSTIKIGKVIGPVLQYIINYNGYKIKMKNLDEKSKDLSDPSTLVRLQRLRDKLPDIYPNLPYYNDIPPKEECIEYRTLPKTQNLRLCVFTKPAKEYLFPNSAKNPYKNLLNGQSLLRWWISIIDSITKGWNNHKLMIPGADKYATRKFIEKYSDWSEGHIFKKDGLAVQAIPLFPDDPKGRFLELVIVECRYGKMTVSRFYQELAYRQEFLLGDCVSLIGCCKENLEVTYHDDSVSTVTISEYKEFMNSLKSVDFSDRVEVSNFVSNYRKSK
Active calls of the source: *; ? = inconclusive; · = not tested or not shown; + = active, no number; ! = not active in a repeat. The list is not random: actives were taken first. Their share in the collection is about 1.7%.

SMILES	FN deposit inh	PglD DTNB	PfHsp90 yeast 2	SKKanGAS inh	CSC inhib	Rtt109 Vps75
Cc1ccc(Nc2c(-c3ccccn3)nc3cc(C)ccn23)cc1	0	0	4	101*	98*	·
CCOc1ccc(N2C(N)=NC(N)=NC2(C)C)cc1	·	0	26	95*	1	1
O=C(NC(=S)Nc1ccccc1N1CCCCC1)c1ccco1	13	3	-11	-10	41	5
O=C(NNC(=O)c1ccc(Cl)cc1Cl)Nc1ccccc1	-1	0	5	3	-14	7
COc1ccccc1NC(=O)N(C)C[C@@H]1Oc2ncc(C#CCN(C)C)cc2C(=O)N([C@@H](C)CO)C[C@H]1C	·	5	·	·	·	·
S=C1NC[C@H](CC2CCCCC2)N1CCCCC1CCCCC1	-5	-3	-3	76*	-27	10
O/N=C/c1ccnc(SCc2ccc(Cl)cc2)n1	-18	·	-4	4	80*	-7
COc1ccc(N2CCN(Cc3cc4c(cc3O)CCC4)CC2)cc1	10	2	17	6	-2	-2
CNC[C@@H]1Oc2ccc(NC(=O)CCN3CCOCC3)cc2CC(=O)N([C@H](C)CO)C[C@@H]1C	·	3	·	·	·	·
O=S(=O)(c1ccccc1F)N1CC[C@@H]2[C@H]1c1cc(-c3cccc(F)c3)ccc1N[C@@H]2CO	64*	-2	·	·	·	·
O=C(NCCCN1CCCC1=O)c1ccc(OC(F)(F)F)cc1	-7	·	5	7	·	61*
Cc1noc(C)c1NC(=O)Nc1ccc2c(c1)C(=O)N([C@H](C)CO)C[C@@H](C)[C@@H](CN(C)S(=O)(=O)c1ccccc1)OCCCC[C@@H](C)O2	10	0	·	·	·	·
CCN1/C(=C/C(C)=C/c2sc3ccccc3[n+]2CC)Sc2ccccc21	-3	-7	72	100*	144*	134*
CCOc1ccc(-c2c(C#N)c(N)nc3sc(C(=O)c4ccccc4)c(N)c23)cc1	10	·	-15	4	-1	-14
Cc1ccc(/C=C/C(=O)NCCc2ccccc2)o1	13	4	4	-7	75*	3
O=C(NC(NC(=S)Nc1ccc(Cl)c(Cl)c1)C(Cl)(Cl)Cl)c1ccco1 (centres undefined)	·	2	4	74*	66	16
COc1cc(OC)cc(N2C(=O)CC(N3CCC(C(=O)N4CCCCC4)CC3)C2=O)c1 (centres undefined)	·	4	82*	-9	3	-2
CO[C@H]1CN(C)C(=O)c2ccc(NS(=O)(=O)c3ccc(C)cc3)cc2OC[C@@H](C)N(C(=O)NC(C)C)C[C@@H]1C	7	·	·	·	·	·
COc1ccc(-c2c(-c3ccccc3OC)sc3ccccc23)cc1	-1	1	21	5	20	1
COc1ccc2nc(N=Nc3ccc(O)c4ccccc34)sc2c1	8	·	24	-9	92*	5
COc1cc(/C=N/NS(=O)(=O)c2ccc3ccccc3c2)ccc1OCc1ccc(C(=O)O)cc1	1	-4	18	55*	12	2
Cc1ccc(NC(=O)CSC2=C(C#N)C(c3ccco3)C3=C(CCCC3=O)N2)cc1 (centres undefined)	-10	6	22	1	24	12
CC(=O)N/N=C/c1c(C)[nH]n(-c2ccccc2)c1=O	21	·	-6	-13	0	·
CCCNC(=O)C[C@H]1CC[C@H]2[C@H](COc3ccc(NC(=O)Nc4cccc(C)c4)cc3C(=O)N2C)O1	·	-30	·	·	·	·
Oc1c(C(Nc2cccc(C(F)(F)F)c2)c2cccnc2)ccc2cccnc12 (centres undefined)	8	·	11	?	33	-8
SMILES	FN deposit inh	PglD DTNB	PfHsp90 yeast 2	SKKanGAS inh	CSC inhib	Rtt109 Vps75
O=C(O)CCC(=O)N1CCN(c2nc(-c3ccccc3)c3ccccc3n2)CC1	2	-2	3	4	-11	1
CCCCOc1ccc(-c2c(C#N)c(N)nc(SCC(N)=O)c2C#N)cc1	·	11	·	90*	34	-2
C[C@@H]1CN([C@@H](C)CO)S(=O)(=O)c2ccc(C#C[C@@H](C)O)cc2O[C@H]1CN(C)C	-12	4	·	·	·	·
CC(C)N1CCc2c(sc(NC(=O)c3nc4ccccc4s3)c2C(N)=O)C1	-9	·	-2	17	-3	1
Cc1ccc(O)c(C(=O)CC(=O)c2ccccc2Cl)c1	·	·	-50	81*	6	-10
CCS(=O)(=O)Nc1ccc2c(c1)C(=O)N(C)C[C@H](OC)[C@@H](C)CN(CC1CCCC1)[C@@H](C)CO2	2	1	·	·	·	·
O=C(c1ccc(Cl)cc1)N1CCN(c2ccc(F)cc2)CC1	-7	-4	102*	4	-4	·
C1=C(CCNc2ncnc3c2[nH]c2ccccc23)CCCC1	-5	·	-2	·	77*	1
Oc1c(Br)cc(Br)cc1CNc1cccc2cccnc12	0	8	27	89*	14	-7
COc1cccc(CNC(=O)C[C@H]2C=C[C@@H](NC(C)=O)[C@H](CO)O2)c1	5	4	·	·	·	·
Cc1[nH]c(-c2ccc(F)cc2)cc1C(=O)N1CCN(c2cccc(Cl)c2)CC1	-8	-10	-34	67*	24	·
Cc1cccc(CN2CCN(C(c3ccccc3)c3ccc(Cl)cc3)CC2)c1 (centres undefined)	11	5	14	17	86*	6
N#C[C@H]1[C@H](c2ccccc2-c2ccccc2F)[C@@H](CO)N1C(=O)C1CCOCC1	-20	·	·	·	·	·
CN1CCN(C(=O)c2cccc(-c3cnc4cnc(-c5ccccc5Oc5ccccc5)cn34)c2)CC1	40*	-5	·	·	·	·
COCC(=O)Nc1ccc2c(c1)[C@@H]1C[C@@H](CC(=O)NCc3cccc(F)c3)O[C@@H](CO)[C@@H]1O2	0	-3	·	·	·	·
CCCN1C(=O)/C(=C\c2ccncc2)SC1=Nc1ccccc1	·	·	-38	0	·	-5
c1ccc(CNc2nc(-c3ccccc3)nc3ccccc23)cc1	2	7	2	-1	38	-4
Oc1ccccc1-c1nc2c3ccccc3c3ccccc3c2[nH]1	2	3	33	86*	-3	-3
CSc1ccc(S(=O)(=O)NCC(=O)OCC(=O)N2CCCC2=O)cc1[N+](=O)[O-]	12	2	-6	68*	-11	27
COc1ccc2c(c1)[C@H]1[C@H](CO2)[C@H](c2ccccc2)[C@]2(C)C(=O)Nc3ccc(Br)cc3C(=O)N12	8	4	+	·	-1	4
CN1[C@@H]2CN(C(=O)C3CCOCC3)c3ccccc3[C@@H]2[C@@H]1CO	·	-1	·	·	·	·
COc1ccccc1CN1[C@@H](CO)[C@@H]2c3ccccc3N(C(=O)C3CCCC3)C[C@@H]21	0	6	·	·	·	·
O=C(Nc1ccccc1Cc1ccccc1)c1ccccc1NS(=O)(=O)c1ccc(Cl)s1	-12	0	-9	117*	+	13
CC1=NOC2(C1)N(C)c1ccccc1C2(C)C (centres undefined)	·	-1	-6	-7	2	1
COc1ccc(C(=O)NNC(=S)NC(=O)c2cccs2)cc1	-4	2	23	89*	·	2
